Experimental data from ChEMBL document CHEMBL4257503, “N-Acetyl-3-aminopyrazoles block the non-canonical NF-kB cascade by selectively inhibiting NIK” (Medchemcomm, 2018).
≈ marks a conversion by molar mass, not a printed value. Calls of active or inactive are those of the source. No cut-off for these calls is given here.

Experiments:
[1] = biological target: Mitogen-activated protein kinase kinase kinase 11 (Homo sapiens, UniProt Q16584); assay: Inhibition of MAP3K11 (unknown origin)
[2] = biological target: Ephrin type-A receptor 6 (Homo sapiens, UniProt Q9UF33); assay: Inhibition of EPHA6 (unknown origin)
[3] = biological target: Mitogen-activated protein kinase kinase kinase kinase 2 (Homo sapiens, UniProt Q12851); assay: Inhibition of MAP4K2 (unknown origin)
[4] = Kinetic solubility in phosphate buffered saline at pH 7.4 measured after 60 mins; assay type: physicochemical; conditions: read-out: Kinetic_solubility
[5] = biological target: Dual specificity mitogen-activated protein kinase kinase 1 (Homo sapiens, UniProt Q02750); assay: Inhibition of wild-type MEK1 (unknown origin)
Dual specificity mitogen-activated protein kinase kinase 1, sequence (Q02750 whole entry): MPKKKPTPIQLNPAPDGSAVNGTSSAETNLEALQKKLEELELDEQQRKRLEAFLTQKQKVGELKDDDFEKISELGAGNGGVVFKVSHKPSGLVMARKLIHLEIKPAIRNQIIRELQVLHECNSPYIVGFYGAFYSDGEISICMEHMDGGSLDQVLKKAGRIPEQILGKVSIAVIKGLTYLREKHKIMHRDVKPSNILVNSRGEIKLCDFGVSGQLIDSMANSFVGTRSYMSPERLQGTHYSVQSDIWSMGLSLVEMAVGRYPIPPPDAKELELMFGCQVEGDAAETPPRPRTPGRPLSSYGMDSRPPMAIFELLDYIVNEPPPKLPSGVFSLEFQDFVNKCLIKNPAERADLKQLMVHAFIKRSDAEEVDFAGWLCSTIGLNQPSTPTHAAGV

[6] = biological target: Mitogen-activated protein kinase 14 (Homo sapiens, UniProt Q16539); assay: Inhibition of p38-alpha (unknown origin)
Mitogen-activated protein kinase 14, sequence (Q16539 whole entry, the tested form may be a part): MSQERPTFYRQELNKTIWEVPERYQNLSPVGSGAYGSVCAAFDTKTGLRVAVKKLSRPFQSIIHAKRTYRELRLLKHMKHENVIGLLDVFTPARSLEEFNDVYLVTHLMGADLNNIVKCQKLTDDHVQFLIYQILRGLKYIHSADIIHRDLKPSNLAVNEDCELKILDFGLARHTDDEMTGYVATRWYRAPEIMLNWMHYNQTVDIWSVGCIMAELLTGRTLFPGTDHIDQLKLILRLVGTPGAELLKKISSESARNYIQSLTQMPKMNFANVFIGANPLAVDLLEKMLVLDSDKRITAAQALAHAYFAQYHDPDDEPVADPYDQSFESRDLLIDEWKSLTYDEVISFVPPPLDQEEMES

[7] = biological target: 5'-AMP-activated protein kinase catalytic subunit alpha-1 (Homo sapiens, UniProt Q13131); assay: Inhibition of AMPK alpha1 (unknown origin) (1 to 550 residues)
5'-AMP-activated protein kinase catalytic subunit alpha-1, sequence (Q13131 whole entry, the tested form may be a part): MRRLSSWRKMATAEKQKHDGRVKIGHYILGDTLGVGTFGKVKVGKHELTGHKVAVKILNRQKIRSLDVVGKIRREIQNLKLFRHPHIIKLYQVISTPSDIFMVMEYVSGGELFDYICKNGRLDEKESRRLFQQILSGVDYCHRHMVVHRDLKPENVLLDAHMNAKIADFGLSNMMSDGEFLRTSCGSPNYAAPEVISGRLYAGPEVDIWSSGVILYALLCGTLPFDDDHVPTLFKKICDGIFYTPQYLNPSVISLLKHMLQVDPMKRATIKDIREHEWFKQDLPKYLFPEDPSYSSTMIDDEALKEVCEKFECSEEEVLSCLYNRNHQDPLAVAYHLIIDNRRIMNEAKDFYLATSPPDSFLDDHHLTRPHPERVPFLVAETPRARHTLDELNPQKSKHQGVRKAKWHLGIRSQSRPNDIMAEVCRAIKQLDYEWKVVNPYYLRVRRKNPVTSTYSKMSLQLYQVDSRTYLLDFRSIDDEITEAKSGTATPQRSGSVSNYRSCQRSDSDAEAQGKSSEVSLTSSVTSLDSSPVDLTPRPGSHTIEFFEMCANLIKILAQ

[8] = biological target: Tyrosine-protein kinase SYK (Homo sapiens, UniProt P43405); assay: Inhibition of SYK (unknown origin)
[9] = biological target: T1, Inhibitor of nuclear factor kappa-B kinase subunit epsilon (Homo sapiens, UniProt Q14164); assay: Inhibition of recombinant human full-length N-terminal GST-fused/His6-tagged IKKepsilon (M1 to V716 residues) expressed in Sf9 insect cells using ERLLDDRHDSGLDSMKDEE peptide as substrate measured after 60 mins by ADP-Glo kinase assay
T1 sequence (Q14164 whole entry): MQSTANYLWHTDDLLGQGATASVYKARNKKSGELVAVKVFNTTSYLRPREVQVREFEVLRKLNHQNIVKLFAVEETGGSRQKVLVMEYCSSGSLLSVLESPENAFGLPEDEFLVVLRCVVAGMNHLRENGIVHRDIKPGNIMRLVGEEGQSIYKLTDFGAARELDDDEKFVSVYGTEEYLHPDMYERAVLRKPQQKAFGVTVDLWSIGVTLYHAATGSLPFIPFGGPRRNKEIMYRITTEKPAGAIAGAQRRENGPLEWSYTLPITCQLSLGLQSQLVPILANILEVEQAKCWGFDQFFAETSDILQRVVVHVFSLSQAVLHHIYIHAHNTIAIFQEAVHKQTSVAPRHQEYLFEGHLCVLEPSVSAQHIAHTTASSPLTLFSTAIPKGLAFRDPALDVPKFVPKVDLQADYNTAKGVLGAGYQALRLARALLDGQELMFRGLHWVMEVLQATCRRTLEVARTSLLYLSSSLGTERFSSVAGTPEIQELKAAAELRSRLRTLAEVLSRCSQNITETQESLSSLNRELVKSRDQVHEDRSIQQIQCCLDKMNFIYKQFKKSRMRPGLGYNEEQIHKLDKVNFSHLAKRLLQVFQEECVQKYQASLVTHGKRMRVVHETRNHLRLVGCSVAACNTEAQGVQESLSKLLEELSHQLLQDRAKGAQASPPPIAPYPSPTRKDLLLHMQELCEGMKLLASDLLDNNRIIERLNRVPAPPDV

[10] = biological target: Tyrosine-protein kinase receptor UFO (Homo sapiens, UniProt P30530); assay: Inhibition of AXL (unknown origin)
[11] = biological target: Dual specificity protein kinase CLK1 (Homo sapiens, UniProt P49759); assay: Inhibition of CLK1 (unknown origin)
[12] = Cytotoxicity against human SKBR3 cells assessed as cell viability at 100 uM after 6 hrs by CellTiter Glo luminescent assay relative to control; assay type: cell-based, SK-BR-3; conditions: read-out: Activity
How it was run: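 Cells seeded at 5 x 10^3 per well and exposed for 6 h to the compound (10, 25, 50 or 100 µM) or to DMSO vehicle. Viability was read as intracellular ATP by CellTiter Glo luminescence.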

[13] = biological target: Serine/threonine-protein kinase mTOR (Homo sapiens, UniProt P42345); assay: Inhibition of mTOR (unknown origin)
[14] = biological target: Tyrosine-protein kinase JAK1 (Homo sapiens, UniProt P23458); assay: Inhibition of JAK1 (unknown origin)
[15] = biological target: Receptor-type tyrosine-protein kinase FLT3 (Homo sapiens, UniProt P36888); assay: Inhibition of wild-type FLT3 (unknown origin)
Receptor-type tyrosine-protein kinase FLT3, sequence (P36888 whole entry): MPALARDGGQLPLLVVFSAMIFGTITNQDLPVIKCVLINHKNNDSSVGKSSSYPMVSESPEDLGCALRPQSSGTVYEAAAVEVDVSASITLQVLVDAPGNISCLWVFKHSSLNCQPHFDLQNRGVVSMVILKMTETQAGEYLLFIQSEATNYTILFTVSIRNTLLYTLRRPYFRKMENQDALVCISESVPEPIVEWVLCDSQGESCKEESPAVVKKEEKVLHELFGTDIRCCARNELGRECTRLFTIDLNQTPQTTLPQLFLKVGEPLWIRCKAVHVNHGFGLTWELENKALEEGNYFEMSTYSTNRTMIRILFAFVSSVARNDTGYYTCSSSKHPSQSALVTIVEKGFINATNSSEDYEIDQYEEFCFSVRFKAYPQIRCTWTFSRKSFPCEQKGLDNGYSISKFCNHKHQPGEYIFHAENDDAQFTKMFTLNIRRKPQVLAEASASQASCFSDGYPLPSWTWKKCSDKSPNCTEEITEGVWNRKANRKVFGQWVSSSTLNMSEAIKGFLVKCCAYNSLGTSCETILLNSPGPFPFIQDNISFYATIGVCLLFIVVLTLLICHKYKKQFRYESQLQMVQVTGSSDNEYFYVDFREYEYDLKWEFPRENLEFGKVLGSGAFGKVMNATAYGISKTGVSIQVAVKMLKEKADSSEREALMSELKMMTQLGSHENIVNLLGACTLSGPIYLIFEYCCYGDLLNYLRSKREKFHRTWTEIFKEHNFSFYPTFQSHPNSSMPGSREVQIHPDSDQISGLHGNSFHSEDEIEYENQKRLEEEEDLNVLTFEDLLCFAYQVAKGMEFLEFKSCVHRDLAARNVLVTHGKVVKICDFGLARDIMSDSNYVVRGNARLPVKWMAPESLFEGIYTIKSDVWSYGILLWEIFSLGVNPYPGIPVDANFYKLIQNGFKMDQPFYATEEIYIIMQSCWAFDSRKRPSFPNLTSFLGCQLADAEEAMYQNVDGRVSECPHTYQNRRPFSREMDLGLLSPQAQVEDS

[16] = biological target: Fibroblast growth factor receptor 1 (Homo sapiens, UniProt P11362); assay: Inhibition of wild-type FGFR1 (unknown origin)
[17] = biological target: T2, Inhibitor of nuclear factor kappa-B kinase subunit beta (Homo sapiens, UniProt O14920); assay: Inhibition of recombinant human full-length N-terminal GST-fused/His6-tagged IKKbeta (M1 to S756 residues) expressed in Sf9 insect cells using ERLLDDRHDSGLDSMKDEE peptide as substrate measured after 60 mins by ADP-Glo kinase assay
T2 sequence (O14920 whole entry): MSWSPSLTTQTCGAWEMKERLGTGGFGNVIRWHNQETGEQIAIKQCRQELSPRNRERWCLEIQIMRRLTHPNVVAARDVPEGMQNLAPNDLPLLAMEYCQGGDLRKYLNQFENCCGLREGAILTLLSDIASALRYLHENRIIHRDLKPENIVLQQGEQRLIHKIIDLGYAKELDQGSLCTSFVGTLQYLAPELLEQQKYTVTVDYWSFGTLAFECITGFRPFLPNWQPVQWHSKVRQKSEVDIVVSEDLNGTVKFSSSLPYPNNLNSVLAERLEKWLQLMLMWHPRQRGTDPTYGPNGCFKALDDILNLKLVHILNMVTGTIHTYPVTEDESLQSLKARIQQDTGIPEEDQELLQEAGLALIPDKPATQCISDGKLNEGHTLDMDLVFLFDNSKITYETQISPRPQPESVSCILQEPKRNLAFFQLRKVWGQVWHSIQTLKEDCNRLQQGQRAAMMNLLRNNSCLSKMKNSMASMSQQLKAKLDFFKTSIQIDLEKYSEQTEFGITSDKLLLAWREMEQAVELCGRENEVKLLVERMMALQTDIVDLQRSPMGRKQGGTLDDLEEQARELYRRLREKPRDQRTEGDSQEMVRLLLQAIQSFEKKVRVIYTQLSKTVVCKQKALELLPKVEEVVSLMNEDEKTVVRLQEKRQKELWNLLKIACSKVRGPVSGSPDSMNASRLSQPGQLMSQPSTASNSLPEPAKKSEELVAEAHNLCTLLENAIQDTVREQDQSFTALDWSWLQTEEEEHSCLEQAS

[18] = biological target: Serine/threonine-protein kinase tousled-like 1 (Homo sapiens, UniProt Q9UKI8); assay: Inhibition of TLK1 (unknown origin)
Serine/threonine-protein kinase tousled-like 1, sequence (Q9UKI8 whole entry, the tested form may be a part): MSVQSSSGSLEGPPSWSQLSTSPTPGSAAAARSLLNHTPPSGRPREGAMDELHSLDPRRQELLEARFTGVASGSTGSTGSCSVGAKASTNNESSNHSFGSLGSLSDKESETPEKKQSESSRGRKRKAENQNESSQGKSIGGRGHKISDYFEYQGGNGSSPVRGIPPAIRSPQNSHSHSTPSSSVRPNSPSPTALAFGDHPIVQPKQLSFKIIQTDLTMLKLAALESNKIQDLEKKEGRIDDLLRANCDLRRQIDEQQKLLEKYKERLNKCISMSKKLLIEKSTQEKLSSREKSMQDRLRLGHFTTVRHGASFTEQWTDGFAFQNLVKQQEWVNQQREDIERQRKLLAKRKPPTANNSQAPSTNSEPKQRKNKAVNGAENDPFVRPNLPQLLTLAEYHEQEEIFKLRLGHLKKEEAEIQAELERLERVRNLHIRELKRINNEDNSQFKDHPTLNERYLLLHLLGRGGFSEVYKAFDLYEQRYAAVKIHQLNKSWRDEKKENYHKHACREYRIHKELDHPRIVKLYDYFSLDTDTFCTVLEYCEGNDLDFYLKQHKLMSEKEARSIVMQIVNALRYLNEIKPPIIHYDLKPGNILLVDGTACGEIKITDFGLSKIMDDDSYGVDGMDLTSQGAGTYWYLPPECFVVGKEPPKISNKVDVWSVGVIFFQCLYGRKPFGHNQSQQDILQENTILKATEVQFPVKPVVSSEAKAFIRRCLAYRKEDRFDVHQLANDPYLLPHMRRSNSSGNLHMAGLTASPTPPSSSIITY

[19] = organism: Mus musculus; assay: Inhibition of mouse NIK kinase domain V480L mutant
[20] = biological target: Dual specificity tyrosine-phosphorylation-regulated kinase 1A (Homo sapiens, UniProt Q13627); assay: Inhibition of DYRK1A (unknown origin)
[21] = biological target: Hepatocyte growth factor receptor (Homo sapiens, UniProt P08581); assay: Inhibition of wild-type MET (unknown origin)
Hepatocyte growth factor receptor, sequence (P08581 whole entry): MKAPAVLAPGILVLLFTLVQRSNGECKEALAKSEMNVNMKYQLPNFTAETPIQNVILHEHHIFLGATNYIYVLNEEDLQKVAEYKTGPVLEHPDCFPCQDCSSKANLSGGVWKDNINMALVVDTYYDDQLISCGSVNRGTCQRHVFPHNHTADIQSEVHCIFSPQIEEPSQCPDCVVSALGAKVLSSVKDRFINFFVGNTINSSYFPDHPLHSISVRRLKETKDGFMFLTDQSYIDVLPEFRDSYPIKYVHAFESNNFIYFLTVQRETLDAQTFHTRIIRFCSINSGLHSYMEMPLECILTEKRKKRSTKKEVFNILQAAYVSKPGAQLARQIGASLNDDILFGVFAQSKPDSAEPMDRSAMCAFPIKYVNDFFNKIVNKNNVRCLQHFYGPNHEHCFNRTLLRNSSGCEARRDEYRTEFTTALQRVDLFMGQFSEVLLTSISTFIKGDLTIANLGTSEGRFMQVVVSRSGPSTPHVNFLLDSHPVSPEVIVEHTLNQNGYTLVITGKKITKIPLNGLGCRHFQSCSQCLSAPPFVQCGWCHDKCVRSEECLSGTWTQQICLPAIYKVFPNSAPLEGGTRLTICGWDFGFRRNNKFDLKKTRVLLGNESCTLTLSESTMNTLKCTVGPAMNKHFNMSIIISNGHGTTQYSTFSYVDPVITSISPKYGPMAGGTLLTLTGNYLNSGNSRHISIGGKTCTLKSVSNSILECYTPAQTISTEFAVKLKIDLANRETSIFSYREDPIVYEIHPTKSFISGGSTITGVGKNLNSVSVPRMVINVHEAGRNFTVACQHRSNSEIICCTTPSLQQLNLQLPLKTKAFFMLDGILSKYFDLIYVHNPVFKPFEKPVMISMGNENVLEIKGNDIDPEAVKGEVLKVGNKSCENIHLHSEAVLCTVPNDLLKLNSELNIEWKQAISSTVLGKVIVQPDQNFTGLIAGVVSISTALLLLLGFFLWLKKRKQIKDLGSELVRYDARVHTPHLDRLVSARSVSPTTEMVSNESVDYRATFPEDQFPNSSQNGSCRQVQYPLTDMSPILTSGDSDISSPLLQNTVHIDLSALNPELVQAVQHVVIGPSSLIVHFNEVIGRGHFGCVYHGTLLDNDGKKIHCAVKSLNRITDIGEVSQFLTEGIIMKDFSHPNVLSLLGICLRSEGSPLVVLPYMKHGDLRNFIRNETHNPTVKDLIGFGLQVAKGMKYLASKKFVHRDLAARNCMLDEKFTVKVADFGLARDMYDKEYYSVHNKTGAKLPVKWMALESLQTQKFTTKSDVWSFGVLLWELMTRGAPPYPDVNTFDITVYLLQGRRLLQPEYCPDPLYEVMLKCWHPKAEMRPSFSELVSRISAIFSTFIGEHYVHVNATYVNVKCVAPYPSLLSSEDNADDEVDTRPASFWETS

[22] = biological target: Casein kinase II subunit alpha (Homo sapiens, UniProt P68400); assay: Inhibition of CK2-alpha1 (unknown origin)
Casein kinase II subunit alpha, sequence (P68400 whole entry): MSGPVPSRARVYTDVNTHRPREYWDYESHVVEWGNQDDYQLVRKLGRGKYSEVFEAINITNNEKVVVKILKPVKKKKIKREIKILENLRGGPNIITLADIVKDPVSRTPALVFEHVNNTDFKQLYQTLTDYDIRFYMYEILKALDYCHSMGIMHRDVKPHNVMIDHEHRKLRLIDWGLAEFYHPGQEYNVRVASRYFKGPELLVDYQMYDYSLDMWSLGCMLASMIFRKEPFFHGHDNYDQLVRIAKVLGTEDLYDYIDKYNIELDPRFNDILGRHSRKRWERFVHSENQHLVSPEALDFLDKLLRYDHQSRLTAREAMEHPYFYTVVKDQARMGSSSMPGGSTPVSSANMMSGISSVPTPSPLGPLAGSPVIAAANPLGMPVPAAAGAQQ

[23] = biological target: 3-phosphoinositide-dependent protein kinase 1 (Homo sapiens, UniProt O15530); assay: Inhibition of PDK1 (unknown origin)

- IC50 [1]: > 100 µM
- IC50 [2]: > 100 µM
- IC50 [3]: > 100 µM
- solubility kinetic at 1 h [4]: 12 µM (≈ 3.41 µg/mL)
- IC50 [5]: > 100 µM
- IC50 [6]: > 100 µM
- IC50 [7]: > 100 µM
- IC50 [8]: > 100 µM
- IC50 [9]: > 100 µM
- IC50 [10]: > 100 µM
- IC50 [11]: > 100 µM
- IC50 [13]: > 100 µM
- IC50 [14]: > 100 µM
- IC50 [15]: > 100 µM
- IC50 [16]: > 100 µM
- IC50 [17]: > 100 µM
- IC50 [18]: > 100 µM
- inhibition [19]: inactive
- IC50 [20]: > 100 µM
- IC50 [21]: > 100 µM
- IC50 [22]: > 100 µM
- IC50 [23]: > 100 µM
Compound: CC(=O)n1nc(C)c(-c2ccc(Cl)c(Cl)c2)c1N
- viability at 6 h, 100 µM [12]: ≥ 80%
